L major viab – Leishmania major promastigote growth inhibition, primary screen | Leishmania major promastigotes, resazurin fluorescence viability | inhibition, % at 10 µM | hit rate 9% among 200,000 | AID 1063, 2008; in the data active = inhibition above about 50%;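 also: promastigotes grown with compound for 44 hours at 28 °C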
RAM inhibit – inhibitors of the yeast RAM network, primary screen, dse1pr::URA3 reporter, 5-FOA selection; S. cerevisiae dse1pr::URA3 reporter, 5-FOA growth OD615, 2 d; analog-sensitive cbk1-as2 kinase mutant strain; hit rate 1.8% among 190,000; inhibition, % at 50 µM; AID 868, 2007;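 active = inhibition above a set limit, 3 SD over mean compound inhibition, cut at about 8.4% in these data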;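 also: inhibition rescues growth on 5-FOA so higher OD means more RAM inhibition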
ABCB1 inh – ABCB1 efflux pump inhibitors, primary screen, cell-based, multiplex, flow cytometry, ABCG2 counter-screen; hit rate 0.067% among 190,000; CCRF-Adr cells, JC-1 efflux; inhibition, % at 6.6 µM; ATP-dependent translocase ABCB1 (Homo sapiens), P08183; in the data active = inhibition above about 40%;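 also: higher value means more JC-1 retained so stronger ABCB1 efflux block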
Target sequence (P08183 whole entry, looked up): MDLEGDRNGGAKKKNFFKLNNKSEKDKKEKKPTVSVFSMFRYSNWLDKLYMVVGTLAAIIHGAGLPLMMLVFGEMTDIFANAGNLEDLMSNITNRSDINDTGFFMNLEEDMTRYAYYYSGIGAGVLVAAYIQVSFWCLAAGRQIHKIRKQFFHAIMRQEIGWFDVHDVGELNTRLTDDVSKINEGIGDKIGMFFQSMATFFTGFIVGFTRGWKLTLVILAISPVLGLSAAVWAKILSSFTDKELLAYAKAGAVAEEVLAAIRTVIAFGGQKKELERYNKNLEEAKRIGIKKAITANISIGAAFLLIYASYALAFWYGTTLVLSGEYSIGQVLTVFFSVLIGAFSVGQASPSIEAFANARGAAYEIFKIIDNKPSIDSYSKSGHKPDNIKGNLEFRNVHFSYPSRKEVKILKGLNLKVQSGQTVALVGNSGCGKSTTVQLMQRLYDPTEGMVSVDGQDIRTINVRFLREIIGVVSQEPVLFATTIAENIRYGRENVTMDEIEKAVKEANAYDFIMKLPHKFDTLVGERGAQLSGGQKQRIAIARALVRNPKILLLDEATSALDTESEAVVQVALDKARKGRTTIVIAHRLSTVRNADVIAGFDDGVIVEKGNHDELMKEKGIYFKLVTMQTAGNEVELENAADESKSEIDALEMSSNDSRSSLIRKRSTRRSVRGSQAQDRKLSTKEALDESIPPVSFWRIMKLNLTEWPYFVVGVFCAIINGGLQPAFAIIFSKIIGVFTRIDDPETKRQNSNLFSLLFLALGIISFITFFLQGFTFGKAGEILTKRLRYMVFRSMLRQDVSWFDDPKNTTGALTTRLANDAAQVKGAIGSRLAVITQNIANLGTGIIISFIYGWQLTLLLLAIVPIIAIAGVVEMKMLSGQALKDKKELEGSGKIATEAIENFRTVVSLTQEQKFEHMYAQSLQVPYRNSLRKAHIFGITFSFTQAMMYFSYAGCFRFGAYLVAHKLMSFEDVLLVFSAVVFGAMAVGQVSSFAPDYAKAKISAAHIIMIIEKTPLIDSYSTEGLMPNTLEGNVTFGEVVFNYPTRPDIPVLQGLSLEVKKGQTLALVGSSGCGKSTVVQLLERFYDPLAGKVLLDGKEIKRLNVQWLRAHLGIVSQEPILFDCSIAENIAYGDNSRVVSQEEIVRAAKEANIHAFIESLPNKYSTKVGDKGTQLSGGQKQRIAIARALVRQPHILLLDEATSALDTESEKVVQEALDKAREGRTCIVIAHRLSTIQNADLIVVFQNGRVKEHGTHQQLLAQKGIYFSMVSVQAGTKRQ
ABCG2 inh – ABCG2 efflux pump inhibitors, primary screen, multiplex with ABCB1, IgMXP3 cells, flow cytometry; inhibition, % at 6.6 µM; hit rate 0.1% among 190,000; JC-1 efflux; AID 1325, 2008;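 active = inhibition above 80%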
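Read-out basis: Efflux inhibition in percent versus controls | Test system: ABCG2 IgMXP3 and barcoded ABCB1 CCRF-Adr cell mix | Quantity: 3 million cells/mL in well | Schedule: 10 min at 25 °C | Control set: Nicardipine as high control, DMSO as low control | Reagent: JC-1 as fluorescent efflux pump substrate | Signal: Flow cytometry of retained JC-1 fluorescence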
WT yeast gro inh – growth inhibition of WT strain, primary screen, mitochondrial fusion inhibitor project, WT and mutant strains, chemical genetic. mitochondrial fusion phenotypic screen. inhibition, % at 10 µM. hit rate 2.1% among 190,000; in the data active = inhibition above about 58%; tested in S. cerevisiae
A number is an active result; . = inactive; / = not tested or not shown. An excerpt weighted towards active compounds, which were near 12% of everything screened.

SMILES	L major viab	RAM inhibit	ABCB1 inh	ABCG2 inh	WT yeast gro inh
Cn1c(N)c(C(=O)c2ccc(C#N)cc2)c(=O)n(C)c1=O	.	.	.	.	.
O=C(N/N=C/c1c[nH]c2ccccc12)c1[nH]c2ccc(Br)cc2c1-c1ccccc1	.	.	.	.	96
CCN(CCCNC(=O)CCCOc1cc(=O)n(C)c2ccccc12)Cc1ccccc1	86.3	.	.	.	.
CC(C)CC(=O)NNC(=S)Nc1ccc(S(N)(=O)=O)cc1	.	.	.	.	.
CCc1ccc(N2C(=O)/C(=C/c3cccs3)N(CC(=O)OC)C2=S)cc1	.	.	.	.	/
CCOc1ccccc1N1CCN(C(=O)c2cc3c(s2)CCC3)CC1	68	.	.	.	.
O=C(CSc1ccccc1)Nc1ccc(N2CCN(c3ccccc3)CC2)c(F)c1	.	.	.	.	.
CCn1c(SCC(=O)Nc2cc3oc4ccccc4c3cc2OC)nnc1-c1cccs1	66	.	.	.	.
O=c1[nH][nH]c(C(F)(F)F)c1/C=N/N1CCOCC1	.	.	.	.	.
CCCCc1c(CCC)c(=N)c2ccccc2n1C	100.1	.	.	.	.
COc1ccc(C2N(S(=O)(=O)c3ccccc3)CCN2S(=O)(=O)c2ccc(C)cc2)cc1 (stereo not drawn)	99.8	.	.	.	.
COc1cccc(N=Nc2c(N)[nH]n3c(=O)cc(-c4ccccc4)nc23)c1	92	.	.	.	.
CCN(CC)CCOc1nc(C)nc2c1oc1ccccc12	.	.	.	.	.
CCCCNCCCOc1cccc(Cl)c1Cl	100.5	.	.	.	.
COc1ccc(O)c(/C=N/NC(=O)c2ccc(OCc3cccc(Br)c3)cc2)c1	97	.	.	.	.
O=C(Nc1ccc(Cl)cn1)C1CCCN1S(=O)(=O)c1ccccc1 (stereo not drawn)	.	.	.	.	.
Cc1ccc(S(=O)(=O)n2[nH]c(=O)c(CCO)c2C)cc1	.	.	.	.	.
O=C(O)CC/C(=C\c1ccc(Cl)c([N+](=O)[O-])c1)c1nc2ccccc2s1	.	11	.	.	.
O=C(COC(=O)Cc1ccc(Cl)cc1Cl)Nc1ccc(OC(F)F)cc1	69.7	10.0	.	.	.
S=C(Nc1ccccc1Cl)NC1CCN(Cc2ccccc2)CC1	95	.	.	.	.
CC(C)Cn1c(/C=C/c2ccco2)nc2ccccc21	61.1	.	.	.	.
COC(=O)c1ccc(Oc2c(C(F)(F)F)oc3c(CN4CCN(C)CC4)c(O)ccc3c2=O)cc1	100	.	.	.	.
C=CCn1c(Cc2cccs2)nnc1SCC(=O)NCc1ccco1	.	.	.	.	.
CN(C)S(=O)(=O)c1ccc(NC(=O)CNc2cc(S(=O)(=O)N3CCCC3)ccc2OCC(F)(F)F)cc1	.	.	.	.	.
CCOc1ccc(NC(=O)C(C)NS(=O)(=O)c2ccc(NC(C)=O)cc2)cc1 (stereo not drawn)	.	.	.	.	.
SMILES	L major viab	RAM inhibit	ABCB1 inh	ABCG2 inh	WT yeast gro inh
Cc1c(NC(=O)C(C)OC(=O)c2ccc([N+](=O)[O-])s2)c(=O)n(-c2ccccc2)n1C (stereo not drawn)	76.6	.	.	.	.
CCSc1nc(-c2cccs2)nc2ccccc12	.	.	.	.	.
COc1ccc(Nc2cc(C(=O)NCCCN3CCN(C)CC3)c3ccccc3n2)c(OC)c1	.	.	.	.	.
O=C(N/N=C/c1cc(Cl)ccc1O)c1ccccc1Br	98	.	.	.	.
Cc1ccc2c(c1)Oc1ccc([N+](=O)[O-])cc1C(=O)N2	.	.	.	.	.
Cc1cc(C(=O)N[C@H](c2ccccc2)[C@@]2(C)C[C@@H]2[C@@H](C)C(=O)Nc2ccc3ccccc3c2)n(C)n1	.	.	.	.	.
COc1ccc(C(=O)NCc2nnc(SCC(=O)Nc3ccccc3OC)n2C)cc1	.	.	.	.	.
Cc1cc(/C=C2\NC(=O)N(Cc3ccc(Cl)cc3)C2=O)c(C)n1C	.	.	.	.	.
Cc1cc(C)c2nc(SCC(=O)NCC3CCCO3)c(C#N)cc2c1 (stereo not drawn)	.	.	.	.	.
CN(NC(=O)c1ccccc1)C1=NS(=O)(=O)c2ccccc21	.	.	.	.	.
CCOC(=O)C1CCN(Cc2ccc(F)cc2)CC1	89.0	.	.	.	.
CNCC/C=C1/c2ccccc2CSc2ccccc21	90	.	.	.	.
Cc1ccccc1N1CCN(C2=NC(=O)/C(=C\c3cccs3)S2)CC1	.	.	.	.	64
CCN(C(=O)CSc1nnc(Nc2ccccc2)s1)C1CCS(=O)(=O)C1 (stereo not drawn)	58	.	.	.	.
FC(F)(F)c1cccc(Cc2noc(CN3CCC(c4ccncc4)CC3)n2)c1	98	.	.	.	.
CCCCN(CCCC)S(=O)(=O)c1ccc(NC(=O)c2ccc([N+](=O)[O-])cc2Cl)cc1	100	.	/	/	.
CCOc1ccc(N2C(=O)CC(Sc3ncccn3)C2=O)cc1 (stereo not drawn)	.	.	.	.	.
O=C(NCCOCCNC(=O)OCc1ccccc1)OCc1ccccc1	.	.	.	.	.
Cc1nc(NC(C)c2ccccc2)c2oc3ccccc3c2n1 (stereo not drawn)	.	.	.	.	66
Cc1cc(C(=O)c2ccccc2)c(NC(=O)CCl)s1	100	.	.	.	.
Cc1nn(C)cc1CN(C)C(=O)c1cc(-c2ccccc2)nc2ccc(Br)cc12	.	.	.	.	.
COC(=O)N/N=C/c1sc(N2CCCCC2)nc1-c1cccs1	.	.	.	.	.
Cc1ccc(N2CCN(CC3CC=CCC3)CC2)cc1 (stereo not drawn)	96.7	.	.	.	.
COc1ccc(OC)c(-n2c(SC)nnc2-c2c[nH]c3ccccc23)c1	65.2	.	.	.	.
CCn1c(SCC(=O)Nc2nccs2)nnc1-c1ccc(S(=O)(=O)N2CCCCC2)cc1	56.0	.	.	.	.
COc1cccc(-n2c([S-])c(C(=O)Nc3ccc(C(F)(F)F)cc3)[n+]3ccccc23)c1	.	.	.	.	.
O=C(COC(=O)C1CCN(S(=O)(=O)c2ccc3c(c2)OCCO3)CC1)Nc1cc(C(F)(F)F)ccc1Cl	.	.	.	.	.
COc1cccc(CNC(=O)CCC2CCCN(C(=O)c3csc(C(C)C)n3)C2)c1 (stereo not drawn)	.	.	.	.	.
Cc1c(C(=O)Oc2cccc3cccnc23)cccc1[N+](=O)[O-]	98.1	.	.	.	.
CN(C)c1ccc(/C=C2/NC(=O)NC2=O)cc1	.	.	.	.	.

Assay outcomes (PubChem BioAssay)
